Ratio, inhibition and Activity data for four compounds are collected here from ChEMBL document CHEMBL4251738, “A BODIPY-Tagged Phosphono Peptide as Activity-Based Probe for Human Leukocyte Elastase” (ACS Med Chem Lett, 2018).

Molecules are shown by their SMILES. Activity calls are given as the source filed them. No cut-off for these calls is given here. A value given as a limit tells only on which side of the number the result lay.

Experiment [1] has as its target T1, Neutrophil elastase (Homo sapiens) (UniProt P08246).
T1 sequence (whole entry): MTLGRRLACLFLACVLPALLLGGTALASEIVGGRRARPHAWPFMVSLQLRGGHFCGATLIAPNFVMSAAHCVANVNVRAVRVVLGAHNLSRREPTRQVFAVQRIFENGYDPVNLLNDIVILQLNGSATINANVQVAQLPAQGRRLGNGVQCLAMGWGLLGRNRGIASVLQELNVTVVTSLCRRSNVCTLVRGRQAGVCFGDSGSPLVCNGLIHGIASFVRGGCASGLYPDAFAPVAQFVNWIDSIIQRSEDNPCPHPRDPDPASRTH
The experiment in a line: Irreversible inhibition of human leukocyte elastase assessed as ratio of Kinact to Ki using MeO-Suc-Ala-Ala-Pro-Val-pNA as substrate incubated over 60 mins by spectrophotometric method. The procedure, abridged:
(§1)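 From substrate-consumption progress curves, kobs values (means of duplicates) were plotted against inhibitor concentration. kinac/Ki was derived by linear regression as kinac/Ki = kobs/[I](1 + [S]/Km) + d, where d is an offset. SEM is from that regression.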

Experiment [2] concerns the target Coagulation factor X (Bos taurus) (UniProt P00743). The experiment in a line: Inhibition of bovine factor 10a assessed as product formation at 1 uM using Boc-Ile-Glu-Gly-Arg-AMC as substrate incubated over 60 mins by fluorimetric method. The procedure, abridged:
(§2)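 Single-point test at 1 μM inhibitor, run in duplicate. Product formation was followed over 60 min. More than 90% product formation after 60 min was scored as no inhibition.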

The species named for experiment [3] is Bos taurus. Briefly: Inhibition of bovine chymotrypsin assessed as product formation at 1 uM using Suc-Ala-Ala-Pro-Phe-pNA as substrate incubated over 60 mins by spectrophotometric method. The procedure, abridged: as §2
Experiment [4] has as its target Cathepsin B (Homo sapiens) (UniProt P07858). Briefly: Inhibition of human cathepsin B assessed as product formation at 1 uM using Z-Arg-Arg-pNA as substrate incubated over 60 mins by spectrophotometric method. The essentials: as §2
Experiment [5] addresses T2, Pancreatic elastase (Sus scrofa) (UniProt P08419+P00772). Briefly: Inhibition of porcine pancreatic elastase assessed as ratio of Kinact to Ki using MeO-Suc-Ala-Ala-Pro-Val-pNA as substrate incubated over 60 mins by spectrophotometric method. The experiment is classed as protein assay. The procedure, abridged:
as §1

For experiment [6], the species on record is Bos taurus. Briefly: Inhibition of bovine trypsin assessed as product formation at 1 uM using Suc-Ala-Ala-Pro-Arg-pNA as substrate incubated over 60 mins by spectrophotometric method. The procedure, abridged: as §2
Experiment [7] deals with T1, Neutrophil elastase (Homo sapiens). The experiment in a line: Irreversible inhibition of human leukocyte elastase at 20 nM using MeO-Suc-Ala-Ala-Pro-Val-pNA as substrate incubated for 30 mins followed by substrate addition.
Experiment [8] shares this target. The experiment in a line: Irreversible inhibition of human leukocyte elastase assessed as ratio of Kinact to Ki using MeO-Suc-Ala-Ala-Pro-Val-pNA as substrate by spectrophotometric method. The conditions noted are these: TDE = time-dependent effect. The procedure, abridged: as §1
Experiment [9] has as its target Prothrombin (Homo sapiens) (UniProt P00734). Briefly: Inhibition of human thrombin assessed as product formation at 1 uM using Z-Gly-Gly-Arg-AMC as substrate incubated over 60 mins by fluorimetric method. The procedure, abridged: as §2
The target of experiment [10] is Procathepsin L (Homo sapiens) (UniProt P07711). The experiment in a line: Inhibition of human cathepsin L assessed as product formation at 1 uM using Z-Phe-Arg-pNA as substrate incubated over 60 mins by spectrophotometric method. The essentials:
as §2

The target in experiment [11] is T1, Neutrophil elastase (Homo sapiens). The experiment in a line: Irreversible inhibition of human leukocyte elastase at 50 nM using MeO-Suc-Ala-Ala-Pro-Val-pNA as substrate incubated for 30 mins followed by substrate addition.
Experiment [12] has the same target. Briefly: Inhibition of human leukocyte elastase at 2.5 uM preincubated with sivelestat for 5 mins followed by compound addition measured after 20 mins in presence of sivelestat by in gel fluorescence detection based SDS-PAGE analysis. The procedure, abridged: (§3)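 It was then incubated with 2.5 μM probe. Samples were resolved by SDS-PAGE, read by in-gel fluorescence and then by Coomassie staining.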

Experiment [13] shares this target. The experiment in a line: Binding affinity to human leukocyte elastase at 2.5 uM after 20 mins by in gel fluorescence detection based SDS-PAGE analysis. The procedure, abridged: (§4)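 Varying amounts of HLE were incubated with 2.5 μM fluorescent probe and then run on SDS-PAGE. Labeled HLE was read by in-gel fluorescence as bands at about 29 kDa. The same gel was then stained with Coomassie.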

The species named for experiment [14] is Bos taurus. The experiment in a line: Inhibition of bovine chymotrypsin assessed as ratio of Kinact to Ki using Suc-Ala-Ala-Pro-Phe-pNA as substrate incubated over 60 mins by spectrophotometric method. The procedure, abridged: as §1
The target of experiment [15] is T1, Neutrophil elastase (Homo sapiens). The experiment in a line: Binding affinity to human leukocyte elastase at 2.5 uM incubated for 20 mins followed by HEK cell lysate addition by Coomassie brilliant blue G-250 staining based assay. The procedure, abridged: (§5)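 HLE (600 ng) was incubated with 2.5 μM probe for 20 min. HEK cell lysate (9 μg) was added either before or after that incubation. Lysate alone and HLE alone were run as reference lanes. Samples went on SDS-PAGE, read by in-gel fluorescence and then by Coomassie staining.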

For experiment [16] the target is unchanged. Briefly: Binding affinity to human leukocyte elastase at 2.5 uM after 20 mins by Coomassie brilliant blue G-250 staining based assay. The procedure, abridged: as §4
The target is the same in experiment [17]. The experiment in a line: Binding affinity to human leukocyte elastase at 2.5 uM incubated for 20 mins post HEK cell lysate addition by Coomassie brilliant blue G-250 staining based assay. The procedure, abridged: as §5
Experiment [18] has the same target. The experiment in a line: Binding affinity to human leukocyte elastase at 2.5 uM incubated for 20 mins post HEK cell lysate addition by in gel fluorescence detection based SDS-PAGE analysis. The essentials: as §5
Experiment [19] shares this target. Briefly: Binding affinity to human leukocyte elastase at 160 ng after 20 mins by in gel fluorescence detection based SDS-PAGE analysis. The procedure, abridged:
as §4

The target is the same in experiment [20]. The experiment in a line: Binding affinity to human leukocyte elastase at 2.5 uM incubated for 20 mins followed by HEK cell lysate addition by in gel fluorescence detection based SDS-PAGE analysis. The procedure, abridged: as §5
Experiment [21] has the same target. Briefly: Inhibition of human leukocyte elastase at 2.5 uM preincubated with sivelestat for 5 mins followed by compound addition measured after 20 mins in presence of sivelestat by Coomassie brilliant blue G-250 staining based assay. The procedure, abridged:
as §3

Experiment [22] concerns the target T2, Pancreatic elastase (Sus scrofa). Briefly: Inhibition of porcine pancreatic elastase assessed as product formation at 1 uM using MeO-Suc-Ala-Ala-Pro-Val-pNA as substrate incubated over 60 mins by spectrophotometric method. It counts as protein assay. The procedure, abridged:
as §2

Sequence of Coagulation factor X (Bos taurus) (P00743 41-180 limits assumed): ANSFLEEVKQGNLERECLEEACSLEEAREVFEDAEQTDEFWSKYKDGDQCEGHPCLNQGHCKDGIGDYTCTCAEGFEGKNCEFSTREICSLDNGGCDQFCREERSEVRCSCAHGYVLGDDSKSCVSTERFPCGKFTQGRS
Sequence of Coagulation factor X (Bos taurus) (P00743 234-492 limits assumed): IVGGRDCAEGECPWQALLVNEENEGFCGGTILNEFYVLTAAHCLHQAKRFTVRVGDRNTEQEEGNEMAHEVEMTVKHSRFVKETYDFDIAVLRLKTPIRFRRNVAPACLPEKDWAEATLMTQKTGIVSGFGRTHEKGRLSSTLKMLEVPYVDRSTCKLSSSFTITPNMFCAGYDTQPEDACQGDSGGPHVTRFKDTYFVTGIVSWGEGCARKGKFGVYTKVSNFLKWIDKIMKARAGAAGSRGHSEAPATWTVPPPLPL
Sequence of Procathepsin L (Homo sapiens) (P07711 114-333 limits assumed): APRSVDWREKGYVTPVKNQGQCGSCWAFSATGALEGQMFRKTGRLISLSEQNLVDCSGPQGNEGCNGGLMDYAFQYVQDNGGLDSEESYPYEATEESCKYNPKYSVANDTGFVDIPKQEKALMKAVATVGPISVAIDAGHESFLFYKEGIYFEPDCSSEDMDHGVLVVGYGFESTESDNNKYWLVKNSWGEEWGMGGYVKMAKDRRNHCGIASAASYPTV

As to `CSc1ccc(OP(=O)(Oc2ccc(SC)cc2)[C@@H](NC(=O)[C@@H]2CCCN2C(=O)[C@@H](NC(=O)OC(C)(C)C)C(C)C)C(C)C)cc1`, the Ratio stood at 399000 M⁻¹ s⁻¹ in experiment [1] and 7990 M⁻¹ s⁻¹ in [5]. The inhibition (as a rule, the percentage by which the read-out fell short of the control) was greater than 90% in [2]; greater than 90% in [3]; greater than 90% in experiment [4]; greater than 90% in [6]; “Tde” in [8]; greater than 90% in [9]. Further, the inhibition in experiment [10] is greater than 90%. The inhibition entry in [7] is “Active”.

In the case of `CSc1ccc(OP(=O)(Oc2ccc(SC)cc2)[C@@H](NC(=O)[C@@H]2CCCN2C(=O)[C@@H](NC(=O)Cn2cc(-c3ccc(C4=C5C(C)=CC(C)=[N+]5[B-](F)(F)n5c(C)cc(C)c54)cc3)nn2)C(C)C)C(C)C)cc1`, the inhibition entry in [11] was “Active”. For the same compound, the inhibition result in [12] and in [21] was “inactive” throughout. The result in experiment [13], in [15], in experiment [16], in experiment [17], in experiment [18] and in experiment [19] was Active. For the same compound, the outcome in experiment [20] was Active. Also, the Ratio in experiment [1] stood at 88400 M⁻¹ s⁻¹; in [14] it was 565 M⁻¹ s⁻¹; in [5], 1440 M⁻¹ s⁻¹. Moreover, the inhibition in experiment [2], in experiment [4], in experiment [6], in [9] and in experiment [10] was greater than 90% throughout.

Take `CSc1ccc(OP(=O)(Oc2ccc(SC)cc2)[C@H](NC(=O)[C@@H]2CCCN2C(=O)[C@@H](NC(=O)OC(C)(C)C)C(C)C)C(C)C)cc1`: the inhibition in experiment [22] was greater than 90%; in experiment [2] it was greater than 90%; in [3], greater than 90%; in experiment [4], greater than 90%; in experiment [6], greater than 90%; in experiment [8], “Tde”. Also, the inhibition in [9] and in [10] was greater than 90% each time. In experiment [1], the Ratio is 1000 M⁻¹ s⁻¹.

For `CC(C)(C)C(=O)Oc1ccc(S(=O)(=O)Nc2ccccc2C(=O)NCC(=O)O)cc1`, the inhibition entry in [1] is “Dose-dependent effect”.
